Values after ≈ are worked out from the molar mass of the structure shown.
Key:
Format in all cases: functional
Prevotella bivia = assay: Antimicrobial activity against Prevotella bivia assessed as percent susceptible isolates after 48 hrs by agar dilution method
Outline: (§1)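 CLSI agar dilution (M11-A7); inoculum 10^5 CFU applied by replicator; plates incubated anaerobically 48 h at 37°C. For piperacillin-tazobactam, tazobactam held constant at 4 μg/ml.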

Clostridioides difficile [1] = assay: Antimicrobial activity against Clostridium difficile assessed as percent susceptible isolates after 48 hrs by agar dilution method
Finegoldia magna [2] = assay: Antimicrobial activity against Finegoldia magna assessed as percent resistant isolates after 48 hrs by agar dilution method
Outline: (§2)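 CLSI agar dilution on recent Korean clinical anaerobe isolates. Inoculum 10^5 CFU per spot by replicator. Plates incubated in an anaerobic chamber at 37°C for 48 h. For piperacillin plus tazobactam, tazobactam was held constant at 4 μg/ml. Resistance and susceptibility rates derived from MICs.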

[3] = test system: Peptoniphilus asaccharolyticus; assay: Antimicrobial activity against Peptoniphilus asaccharolyticus after 48 hrs by agar dilution method; outline: as §1
Bacteroides ovatus = assay: Antimicrobial activity against Bacteroides ovatus after 48 hrs by agar dilution method
Outline: (§3)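 MICs on clinical anaerobe isolates by the CLSI agar dilution method. Inoculum of 10^5 CFU applied with a Steers replicator. Plates incubated 48 h at 37°C in an anaerobic chamber.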

[4] = test system: Peptoniphilus asaccharolyticus; assay: Antimicrobial activity against Peptoniphilus asaccharolyticus assessed as percent resistant isolates after 48 hrs by agar dilution method; outline: as §2
Phocaeicola vulgatus = assay: Antimicrobial activity against Bacteroides vulgatus after 48 hrs by agar dilution method; outline: as §3
[5] = test system: Bifidobacterium adolescentis; assay: Antimicrobial activity against Bifidobacterium adolescentis after 48 hrs by agar dilution method; outline: as §3
Clostridioides difficile [6] = assay: Antimicrobial activity against Clostridium difficile after 48 hrs by agar dilution method
Bacteroides caccae [7] = assay: Antimicrobial activity against Bacteroides caccae after 48 hrs by agar dilution method; outline: as §3
[8] = test system: Bifidobacterium adolescentis; assay: Antimicrobial activity against Bifidobacterium adolescentis assessed as percent susceptible isolates after 48 hrs by agar dilution method
[9] = test system: Peptostreptococcus anaerobius; assay: Antimicrobial activity against Peptostreptococcus anaerobius after 48 hrs by agar dilution method; outline: as §1
Eubacterium sp. [10] = assay: Antimicrobial activity against Eubacterium sp. assessed as percent susceptible isolates after 48 hrs by agar dilution method; outline: as §1
Schaalia odontolytica [11] = assay: Antimicrobial activity against Actinomyces odontolyticus after 48 hrs by agar dilution method; outline: as §3
Anaerococcus prevotii [12] = assay: Antimicrobial activity against Anaerococcus prevotii assessed as percent susceptible isolates after 48 hrs by agar dilution method
Fusobacterium necrogenes = assay: Antimicrobial activity against Fusobacterium necrogenes after 48 hrs by agar dilution method; outline: as §1
Eubacterium sp. [13] = assay: Antimicrobial activity against Eubacterium sp. after 48 hrs by agar dilution method; outline: as §1
Prevotella intermedia [14] = assay: Antimicrobial activity against Prevotella intermedia assessed as percent susceptible isolates after 48 hrs by agar dilution method; outline: as §1
Schaalia odontolytica [15] = assay: Antimicrobial activity against Actinomyces odontolyticus assessed as percent resistant isolates after 48 hrs by agar dilution method; outline: as §2
Eggerthella lenta [16] = assay: Antimicrobial activity against Eubacterium lentum assessed as percent resistant isolates after 48 hrs by agar dilution method; outline: as §2
Clostridium perfringens [17] = assay: Antimicrobial activity against Clostridium perfringens after 48 hrs by agar dilution method
[18] = test system: Bacteroides thetaiotaomicron; assay: Antimicrobial activity against Bacteroides thetaiotaomicron assessed as percent resistant isolates after 48 hrs by agar dilution method; outline: as §2
Bifidobacterium sp. [19] = assay: Antimicrobial activity against Bifidobacterium sp. assessed as percent resistant isolates after 48 hrs by agar dilution method; outline: as §2
Eubacterium sp. [20] = assay: Antimicrobial activity against Eubacterium sp. assessed as percent resistant isolates after 48 hrs by agar dilution method; outline: as §2
Bifidobacterium sp. [21] = assay: Antimicrobial activity against Bifidobacterium sp. after 48 hrs by agar dilution method; outline: as §3
Eggerthella lenta [22] = assay: Antimicrobial activity against Eubacterium lentum assessed as percent susceptible isolates after 48 hrs by agar dilution method; outline: as §1
[23] = test system: Bacteroides thetaiotaomicron; assay: Antimicrobial activity against Bacteroides thetaiotaomicron after 48 hrs by agar dilution method; outline: as §3
Bacteroides caccae [24] = assay: Antimicrobial activity against Bacteroides caccae assessed as percent susceptible isolates after 48 hrs by agar dilution method
Anaerococcus prevotii [25] = assay: Antimicrobial activity against Anaerococcus prevotii assessed as percent resistant isolates after 48 hrs by agar dilution method; outline: as §2
[26] = test system: Peptoniphilus asaccharolyticus; assay: Antimicrobial activity against Peptoniphilus asaccharolyticus assessed as percent susceptible isolates after 48 hrs by agar dilution method; outline: as §1
Anaerococcus prevotii [27] = assay: Antimicrobial activity against Anaerococcus prevotii after 48 hrs by agar dilution method; outline: as §3
Actinomyces israelii = assay: Antimicrobial activity against Actinomyces israelii assessed as percent resistant isolates after 48 hrs by agar dilution method; outline: as §2
Finegoldia magna [28] = assay: Antimicrobial activity against Finegoldia magna after 48 hrs by agar dilution method; outline: as §1
Prevotella intermedia [29] = assay: Antimicrobial activity against Prevotella intermedia assessed as percent resistant isolates after 48 hrs by agar dilution method; outline: as §2
Eggerthella lenta [30] = assay: Antimicrobial activity against Eubacterium lentum after 48 hrs by agar dilution method; outline: as §1
Fusobacterium varium = assay: Antimicrobial activity against Fusobacterium varium after 48 hrs by agar dilution method; outline: as §1
Actinomyces naeslundii = assay: Antimicrobial activity against Actinomyces naeslundii assessed as percent susceptible isolates after 48 hrs by agar dilution method
Bacteroides caccae [31] = assay: Antimicrobial activity against Bacteroides caccae assessed as percent resistant isolates after 48 hrs by agar dilution method; outline: as §2
[32] = test system: Parabacteroides distasonis; assay: Antimicrobial activity against Bacteroides distasonis assessed as percent susceptible isolates after 48 hrs by agar dilution method
Parvimonas micra = assay: Antimicrobial activity against Peptostreptococcus micros assessed as percent susceptible isolates after 48 hrs by agar dilution method; outline: as §2
[33] = test system: Bifidobacterium adolescentis; assay: Antimicrobial activity against Bifidobacterium adolescentis assessed as percent resistant isolates after 48 hrs by agar dilution method; outline: as §2
Schaalia meyeri = assay: Antimicrobial activity against Actinomyces meyeri assessed as percent resistant isolates after 48 hrs by agar dilution method; outline: as §2
Clostridium perfringens [34] = assay: Antimicrobial activity against Clostridium perfringens assessed as percent susceptible isolates after 48 hrs by agar dilution method
Schaalia odontolytica [35] = assay: Antimicrobial activity against Actinomyces odontolyticus assessed as percent susceptible isolates after 48 hrs by agar dilution method
Clostridioides difficile [36] = assay: Antimicrobial activity against Clostridium difficile assessed as percent resistant isolates after 48 hrs by agar dilution method

Which Activity (Prevotella bivia) does the source give for `CCC[C@@H]1C[C@@H](C(=O)N[C@@H]([C@H]2O[C@H](SC)[C@H](O)[C@@H](O)[C@H]2O)[C@H](C)Cl)N(C)C1` [CLINDAMYCIN] here?
The Activity was 50%.

And the Activity (Clostridioides difficile [1])?
The Activity was 8%.

What about the Activity (Finegoldia magna [2]) of the same compound?
Its Activity is 13%.

And the MIC50 [3]?
The MIC50 was 0.125 µg/mL (≈ 0.294 µM).

What about the MIC90 [3] of the same compound?
The MIC90 was 32 µg/mL (≈ 75.3 µM).

What about the MIC50 (Bacteroides ovatus) of the same compound?
Its MIC50 is > 128 µg/mL.

And the MIC90 (Bacteroides ovatus)?
Its MIC90 is > 128 µg/mL.

And the Activity [4]?
The Activity was 33%.

And the MIC50 (Phocaeicola vulgatus)?
Its MIC50 is > 128 µg/mL.

What about the MIC90 (Phocaeicola vulgatus) of the same compound?
The MIC90 was > 128 µg/mL.

What about the MIC [5] of the same compound?
The MIC was 0.06 µg/mL (≈ 0.141 µM).

What about the MIC50 [5] of the same compound?
Its MIC50 is 0.06 µg/mL (≈ 0.141 µM).

And the MIC90 [5]?
The MIC90 was > 128 µg/mL.

And the MIC50 (Clostridioides difficile [6])?
The MIC50 was 64 µg/mL (≈ 151 µM).

And the MIC90 (Clostridioides difficile [6])?
The MIC90 was 128 µg/mL (≈ 301 µM).

And the MIC50 (Bacteroides caccae [7])?
The MIC50 was > 128 µg/mL.

And the MIC90 (Bacteroides caccae [7])?
Its MIC90 is > 128 µg/mL.

And the Activity [8]?
Its Activity is 85%.

And the MIC50 [9]?
The MIC50 was 0.125 µg/mL (≈ 0.294 µM).

What about the MIC90 [9] of the same compound?
Its MIC90 is 64 µg/mL (≈ 151 µM).

What about the Activity (Eubacterium sp. [10]) of the same compound?
Its Activity is 85%.

And the MIC (Schaalia odontolytica [11])?
The MIC was 0.06 µg/mL (≈ 0.141 µM).

What about the MIC50 (Schaalia odontolytica [11]) of the same compound?
Its MIC50 is 0.06 µg/mL (≈ 0.141 µM).

What about the MIC90 (Schaalia odontolytica [11]) of the same compound?
Its MIC90 is > 128 µg/mL.

And the Activity (Anaerococcus prevotii [12])?
The Activity was 60%.

What about the MIC (Fusobacterium necrogenes) of the same compound?
The MIC was 0.06 µg/mL (≈ 0.141 µM).

And the MIC (Eubacterium sp. [13])?
The MIC was 0.06 µg/mL (≈ 0.141 µM).

And the MIC50 (Eubacterium sp. [13])?
Its MIC50 is 0.06 µg/mL (≈ 0.141 µM).

And the MIC90 (Eubacterium sp. [13])?
The MIC90 was > 128 µg/mL.

What about the Activity (Prevotella intermedia [14]) of the same compound?
The Activity was 100%.

And the Activity (Schaalia odontolytica [15])?
Its Activity is 15%.

What about the Activity (Eggerthella lenta [16]) of the same compound?
Its Activity is 15%.

And the MIC50 (Clostridium perfringens [17])?
The MIC50 was 2 µg/mL (≈ 4.71 µM).

What about the MIC90 (Clostridium perfringens [17]) of the same compound?
The MIC90 was 4 µg/mL (≈ 9.41 µM).

What about the Activity [18] of the same compound?
The Activity was 68%.

What about the Activity (Bifidobacterium sp. [19]) of the same compound?
Its Activity is 15%.

What about the Activity (Eubacterium sp. [20]) of the same compound?
Its Activity is 15%.

And the MIC (Bifidobacterium sp. [21])?
Its MIC is 0.06 µg/mL (≈ 0.141 µM).

What about the MIC50 (Bifidobacterium sp. [21]) of the same compound?
Its MIC50 is 0.06 µg/mL (≈ 0.141 µM).

And the MIC90 (Bifidobacterium sp. [21])?
The MIC90 was > 128 µg/mL.

And the Activity (Eggerthella lenta [22])?
Its Activity is 85%.

What about the MIC50 [23] of the same compound?
The MIC50 was > 128 µg/mL.

And the MIC90 [23]?
Its MIC90 is > 128 µg/mL.

What about the Activity (Bacteroides caccae [24]) of the same compound?
The Activity was 16%.

And the Activity (Anaerococcus prevotii [25])?
The Activity was 40%.

And the Activity [26]?
Its Activity is 67%.

And the MIC50 (Anaerococcus prevotii [27])?
The MIC50 was 2 µg/mL (≈ 4.71 µM).

What about the MIC90 (Anaerococcus prevotii [27]) of the same compound?
Its MIC90 is 128 µg/mL (≈ 301 µM).

What about the Activity (Actinomyces israelii) of the same compound?
The Activity was 15%.

What about the MIC50 (Finegoldia magna [28]) of the same compound?
Its MIC50 is 0.25 µg/mL (≈ 0.588 µM).

And the MIC90 (Finegoldia magna [28])?
The MIC90 was 64 µg/mL (≈ 151 µM).

And the Activity (Prevotella intermedia [29])?
Its Activity is 0%.

What about the MIC (Eggerthella lenta [30]) of the same compound?
Its MIC is 0.06 µg/mL (≈ 0.141 µM).

What about the MIC50 (Eggerthella lenta [30]) of the same compound?
Its MIC50 is 0.06 µg/mL (≈ 0.141 µM).

And the MIC90 (Eggerthella lenta [30])?
Its MIC90 is > 128 µg/mL.

And the MIC (Fusobacterium varium)?
The MIC was 0.06 µg/mL (≈ 0.141 µM).

What about the Activity (Actinomyces naeslundii) of the same compound?
The Activity was 85%.

What about the Activity (Bacteroides caccae [31]) of the same compound?
The Activity was 68%.

And the Activity [32]?
The Activity was 16%.

What about the Activity (Parvimonas micra) of the same compound?
Its Activity is 23%.

And the Activity [33]?
Its Activity is 8%.

What about the Activity (Schaalia meyeri) of the same compound?
Its Activity is 15%.

And the Activity (Clostridium perfringens [34])?
Its Activity is 80%.

And the Activity (Schaalia odontolytica [35])?
Its Activity is 85%.

What about the Activity (Clostridioides difficile [36]) of the same compound?
The Activity was 83%.

From ChEMBL document CHEMBL1671716, “Antimicrobial susceptibility patterns for recent clinical isolates of anaerobic bacteria in South Korea” (2010)
